Data set [1] concerns Rattus norvegicus. The experiment in a line: Central dopamine receptor stimulating activity in Sprague-Dawley rat assessed as reduction in DOPA accumulation in limbic region of brain at 2 umol/kg, sc by spectrophotometric method. Format: functional. Conditions: Limbic system. A digest of the protocol:
(§1)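 Male Sprague-Dawley rats (200-350 g), reserpinized. Compounds dissolved in saline immediately before use, neutral pH, 10 mL/kg, given sc over a dose range. Aromatic-L-amino-acid decarboxylase inhibited (100 mg/kg). Dopa and 5-HTP accumulation measured spectrophotometrically in striatum, limbic forebrain and remaining hemispheral portions. ED50 = dose giving 50% of maximal reduction versus control portions, estimated from dose-response curves. Experiments run 9–12 a.m.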

Data set [2] deals with Rattus norvegicus. The experiment in a line: Central dopamine receptor stimulating activity in reserpenized Sprague-Dawley rat assessed as duration of action of motor activity at 20 umol/kg, po administered via stomach tube measured 6 hrs post-reserpine challenge by motility meter analysis. It is filed as functional. A digest of the protocol: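 Male Sprague-Dawley rats (200-350 g) given reserpine 10 mg/kg ip 6 h before testing. Drug in saline, 20 µmol/kg po by stomach tube. Rats then placed singly in photocell motility meters. Counts recorded per 5-min period until effect ceased (<10 counts/5 min) to give duration of action. Testing 1–6 p.m.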

The subject of data set [3] is Rattus norvegicus. The experiment in a line: Central dopamine receptor stimulating activity in reserpenized Sprague-Dawley rat assessed as duration of action of motor activity at 2 umol/kg, sc measured 6 hrs post-reserpine challenge by motility meter analysis. It is filed as functional. Summed up: (§2)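 Male Sprague-Dawley rats (200-350 g) given reserpine 10 mg/kg ip 6 h before testing. Drug in saline, 2 µmol/kg sc in the neck. Rats then placed singly in photocell motility meters. Counts recorded per 5-min period until effect ceased (<10 counts/5 min), giving duration and AUC. Means of four to six recordings. Testing 1–6 p.m.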

The subject of data set [4] is Rattus norvegicus. The experiment in a line: Central dopamine receptor stimulating activity in reserpenized Sprague-Dawley rat assessed as latency period of motor activity at 2 umol/kg, sc measured 6 hrs post-reserpine challenge by motility meter analysis. Format: functional. Summed up:
as §2

For data set [5], the system named is Rattus norvegicus. The experiment in a line: Central dopamine receptor stimulating activity in Sprague-Dawley rat assessed as reduction in DOPA accumulation in striatum of brain at 2 umol/kg, sc by spectrophotometric method. Format: functional. Summed up: as §1
Data set [6] deals with Rattus norvegicus. In words: Central noradrenaline receptor stimulating activity in Sprague-Dawley rat assessed as reduction in DOPA accumulation in hemispheral portion of cerebrum at 2 umol/kg, sc by spectrophotometric method. Format: functional, organism-based. A digest of the protocol:
as §1

Data set [7] relates to Rattus norvegicus. The experiment in a line: Central serotonin receptor stimulating activity in Sprague-Dawley rat assessed as reduction in 5-HTP accumulation in striatum of brain at 2 umol/kg, sc by spectrophotometric method. Format: functional, organism-based. A digest of the protocol:
as §1

The subject of data set [8] is Rattus norvegicus. In words: Central serotonin receptor stimulating activity in Sprague-Dawley rat assessed as reduction in 5-HTP accumulation in limbic region of brain at 2 umol/kg, sc by spectrophotometric method. It is filed as functional, organism-based. Conditions: Limbic system. Summed up: as §1
The subject of data set [9] is Rattus norvegicus. In words: Toxicity in sc dosed Sprague-Dawley rat assessed as gross behaviour at ED50. Conditions: in vivo. Format: organism-based.
Data set [10] has as its system Rattus norvegicus. In words: Central serotonin receptor stimulating activity in Sprague-Dawley rat assessed as reduction in 5-HTP accumulation in hemispheral portion of cerebrum at 2 umol/kg, sc by spectrophotometric method. Format: functional, organism-based. Summed up: as §1

Calls of active or inactive are those of the source. The rule behind the calls is not given here.

Regarding `CN1CCc2cccc3c2[C@H]1Cc1ccc(O)c(O)c1-3` [APOMORPHINE], the values for the ED50 in data set [1] and in data set [5] were 0.19 µmol/kg and 0.22 µmol/kg, respectively. For the same molecule, the Time in data set [2] is 33 min; in data set [3], 60 min; in data set [4] it was 0 min.
For `Br.CCCCN(CC)C1CCc2c(O)cccc2C1` (stereo unspecified), the result in data set [6], in [7], in [8] and in data set [10] was inactive. The ED50 was 0.03 µmol/kg in [1] and 0.035 µmol/kg in data set [5]. The Time in data set [2] is given as 63 min; in data set [3], 118 min; in data set [4], 0 min. Besides, the Activity entry in [9] is given as “Non-toxic”.
For `CCCCN(CC)C1CCc2c(cccc2OC)C1.Cl` (stereo unspecified), the result in data set [6], in data set [7], in [8] and in [10] was inactive. The results for the ED50 in data set [1] and in [5] were 0.068 µmol/kg and 0.079 µmol/kg, respectively. In data set [9], the Activity entry is listed as “Non-toxic”. Further, the Time is listed as 140 min in [3] and 16 min in [4].
As to `Br.CCN(C)C1CCc2c(O)cccc2C1` (stereo unspecified), the result in [6], in data set [7], in [8] and in data set [10] was inactive. The values for the ED50 in data set [1] and in data set [5] were 0.074 µmol/kg and 0.053 µmol/kg, respectively. Also, the Activity entry in data set [9] is “Non-toxic”. The Time in data set [3] is listed as 31 min; in data set [4] it was 3 min.
For the molecule `Br.CCN(CC)C1CCc2c(O)cccc2C1` (stereo unspecified), the result in [6], in data set [7], in [8] and in data set [10] was inactive. Besides, the median effective dose (ED50) in data set [1] worked out at 0.077 µmol/kg; in [5] it was 0.071 µmol/kg. For the same molecule, the Activity result in data set [9] is reported as “Non-toxic”. Moreover, the figures for the Time in data set [3] and in [4] were 54 min and 0 min, respectively.
As for `Br.CCCN(CC)C1CCc2c(O)cccc2C1` (stereo unspecified), the result in [6], in data set [7], in data set [8] and in [10] was inactive. For the same molecule, the ED50 in data set [1] was found to be 0.024 µmol/kg; in data set [5], 0.017 µmol/kg. The Time in data set [2] turned out to be 40 min; in data set [3], 82 min; in data set [4], 0 min. Further, in data set [9], the Activity entry is “Non-toxic”.
In the case of `Br.CCCNC1CCc2c(O)cccc2C1` (stereo unspecified), the outcome in [6], in [7], in data set [8] and in data set [10] was inactive. Moreover, the values for the ED50 in data set [1] and in data set [5] were 0.04 µmol/kg and 0.046 µmol/kg, respectively. For the same molecule, the Activity result in data set [9] is reported as “Non-toxic”. Besides, the Time in data set [3] came out at 45 min; in data set [4] it was 0 min.
Take `Br.CCCN(C(C)C)C1CCc2c(O)cccc2C1` (stereo unspecified): the outcome in data set [6], in data set [7], in [8] and in [10] was inactive. Moreover, the ED50 is 0.07 µmol/kg in data set [1] and 0.087 µmol/kg in [5]. Besides, the Activity result in data set [9] is given as “Non-toxic”. For the same molecule, the Time in data set [3] is 55 min; in data set [4] it was 4 min.
As to `CCCN(CC)C1CCc2c(cccc2OC)C1.Cl` (stereo unspecified), the result in data set [6], in data set [7], in data set [8] and in data set [10] was inactive. Also, the ED50 came to 0.065 µmol/kg in [1] and 0.062 µmol/kg in data set [5]. In addition, in data set [9], the Activity result is given as “Non-toxic”. In addition, the Time in [3] amounted to 96 min; in data set [4], 13 min.
For `CCCN(CCc1ccccc1)C1CCc2c(O)cccc2C1.Cl` (stereo unspecified), the result in [6], in data set [7], in [8] and in [10] was inactive. Besides, the figures for the ED50 in [1] and in data set [5] were 0.022 µmol/kg and 0.017 µmol/kg, respectively. Moreover, the Activity result in data set [9] is “Non-toxic”. Also, the Time in data set [3] is 53 min; in data set [4] it was 0 min.
Turning to `Br.CCCN(C)C1CCc2c(O)cccc2C1` (stereo unspecified), the outcome in data set [6], in data set [7], in data set [8] and in data set [10] was inactive. The ED50 was 0.023 µmol/kg in [1] and 0.029 µmol/kg in [5]. Also, in data set [9], the Activity result is given as “Non-toxic”. The Time in data set [3] stood at 73 min; in data set [4], 0 min.
In the case of `CCCN(CCC)C1CCc2c(cccc2OC)C1.Cl` (stereo unspecified), the result in [6], in [7], in data set [8] and in data set [10] was inactive. In addition, the ED50 was 0.013 µmol/kg in [1] and 0.018 µmol/kg in [5]. For the same molecule, the Activity entry in data set [9] is “Non-toxic”. The results for the Time in data set [3] and in [4] were 122 min and 15 min, respectively.
Take `CCCN(C)C1CCc2c(cccc2OC)C1.Cl` (stereo unspecified): the outcome in [6], in [7], in data set [8] and in [10] was inactive. The ED50 in data set [1] came out at 0.12 µmol/kg; in data set [5] it was 0.096 µmol/kg. Moreover, in data set [9], the Activity result is listed as “Non-toxic”. Also, the Time in data set [3] turned out to be 69 min; in data set [4], 15 min.
In the case of `Br.CCCN(CCC)C1CCc2c(O)cccc2C1` (stereo unspecified), the result in [6], in data set [7], in [8] and in data set [10] was inactive. The ED50 is 0.011 µmol/kg in [1] and 0.009 µmol/kg in data set [5]. Besides, the Time in data set [2] amounted to 121 min; in [3] it was 127 min; in [4], 0 min. The Activity result in [9] is reported as “Non-toxic”.
Consider `Br.CCCN(CCC)C1CCc2c(ccc(O)c2O)C1` (stereo unspecified), for which the result in data set [6], in [7], in data set [8] and in data set [10] was inactive. For the same molecule, the ED50 in [1] and in data set [5] was 0.007 µmol/kg in each case. For the same molecule, the Activity entry in data set [9] was “Non-toxic”. Further, the Time in data set [3] is 193 min; in data set [4], 0 min.
In the case of `CCCN(CC(C)(C)C)C1CCc2c(O)cccc2C1.Cl` (stereo unspecified), the result in data set [6], in [7], in [8] and in data set [10] was inactive. The ED50 in data set [1] was 0.2 µmol/kg; in [5] it was 0.12 µmol/kg. The Activity result in [9] was “Non-toxic”. Further, the results for the Time in data set [3] and in data set [4] were 68 min and 9 min, respectively.
In the case of `Br.CCCCN(CCC)C1CCc2c(O)cccc2C1` (stereo unspecified), the outcome in data set [6], in data set [7], in data set [8] and in [10] was inactive. Further, the values for the median effective dose (ED50) in data set [1] and in [5] were 0.011 µmol/kg and 0.014 µmol/kg, respectively. The Time is reported as 117 min in data set [2], 158 min in [3] and 0 min in [4]. Moreover, the Activity entry in data set [9] is on record as “Non-toxic”.
Consider `CCCCCN(CCC)C1CCc2c(cccc2OC)C1.O=C(O)C(=O)O` (stereo unspecified), for which the outcome in [6], in data set [7], in data set [8] and in data set [10] was inactive. The ED50 in data set [1] came to 0.092 µmol/kg; in data set [5] it was 0.101 µmol/kg. Further, the Activity entry in data set [9] is “Non-toxic”. The figures for the Time in [3] and in data set [4] were 93 min and 15 min, respectively.
Regarding `CCCCN(CCC)C1CCc2c(cccc2OC)C1.Cl` (stereo unspecified), the result in [6], in data set [7], in [8] and in [10] was inactive. In addition, the ED50 in data set [1] amounted to 0.04 µmol/kg; in data set [5], 0.036 µmol/kg. Further, the Activity result in data set [9] is listed as “Non-toxic”. For the same molecule, the Time in data set [3] is 106 min; in [4], 14 min.

The ED50 is the midpoint of the dose-response relation.

For the origin of these results see ChEMBL document CHEMBL3227985, “N-Alkylated 2-aminotetralins: central dopamine-receptor stimulating activity” (J Med Chem, 1979).
